Calls of active or inactive are those of the source. The calls are words filed in the database; no cut-off is given here.
Legend:
[1] = target: T1, Prostaglandin D2 receptor (Homo sapiens, UniProt Q13258); assay: Displacement of [3H]-PGD2 from human Prostanoid DP receptor expressed in human HEK293 cells by scintillation counter in presence of 0.5% bovine serum albumin; format: cell-based
T1 sequence (Q13258 whole entry): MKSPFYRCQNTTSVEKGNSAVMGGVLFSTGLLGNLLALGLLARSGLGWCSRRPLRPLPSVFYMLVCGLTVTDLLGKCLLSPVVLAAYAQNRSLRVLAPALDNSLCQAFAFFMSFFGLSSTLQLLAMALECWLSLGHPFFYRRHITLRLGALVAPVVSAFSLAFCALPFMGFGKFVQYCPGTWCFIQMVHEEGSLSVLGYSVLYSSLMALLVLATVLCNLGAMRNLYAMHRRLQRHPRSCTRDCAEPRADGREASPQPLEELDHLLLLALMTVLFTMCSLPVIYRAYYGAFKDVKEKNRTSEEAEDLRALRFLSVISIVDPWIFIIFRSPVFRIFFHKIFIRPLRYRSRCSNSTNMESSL
Procedure, shortened: (§1)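 [3H]-PGD2 incubated with HEK-293 cells stably expressing human DP, with increasing compound concentrations; binding buffer held 0.5% BSA or 50% human plasma. Means of three experiments, standard deviation ±30%.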

[2] = target: T1, Prostaglandin D2 receptor; assay: Displacement of [3H]-PGD2 from human Prostanoid DP receptor expressed in human HEK293 cells by scintillation counter in presence of 50% human plasma; format: cell-based; procedure, shortened: as §1
[3] = target: T2, Prostaglandin D2 receptor 2 (Homo sapiens, UniProt Q9Y5Y4); assay: Displacement of [3H]-PGD2 from human CRTH2 receptor expressed in human HEK293 cells by scintillation counter in presence of 0.5% bovine serum albumin; format: cell-based
T2 sequence (Q9Y5Y4 whole entry): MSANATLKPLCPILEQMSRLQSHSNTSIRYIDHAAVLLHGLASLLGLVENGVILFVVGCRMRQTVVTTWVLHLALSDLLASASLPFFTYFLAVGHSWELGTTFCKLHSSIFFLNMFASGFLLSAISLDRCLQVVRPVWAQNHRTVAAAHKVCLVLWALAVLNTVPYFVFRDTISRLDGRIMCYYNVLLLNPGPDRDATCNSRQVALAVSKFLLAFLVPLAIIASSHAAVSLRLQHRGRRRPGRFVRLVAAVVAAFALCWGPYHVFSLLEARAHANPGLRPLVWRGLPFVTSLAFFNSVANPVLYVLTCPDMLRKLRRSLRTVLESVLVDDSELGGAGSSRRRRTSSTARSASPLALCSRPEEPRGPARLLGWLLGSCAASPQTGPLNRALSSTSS

[4] = target: T2, Prostaglandin D2 receptor 2; assay: Displacement of [3H]-PGD2 from human CRTH2 receptor expressed in human HEK293 cells by scintillation counter in presence of 50% human plasma; format: cell-based
[5] = Mean residence time in dog; format: ADME, organism-based, Canis lupus familiaris; conditions: in vivo
[6] = Inhibition of CYP450; format: ADME
[7] = Clearance in dog at 0.5 mg/kg, iv; format: ADME, organism-based, Canis lupus familiaris; design: dose 0.5 mg/kg, route intravenous; conditions: in vivo
[8] = Plasma concentration in guinea pig at 0.1 mg/kg, sc after 4 hrs; format: ADME, organism-based, Cavia porcellus; design: dose 0.1 mg/kg, route subcutaneous
Procedure, shortened: (§2)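 Guinea pig plasma drug levels taken 4 h after sc dosing, in the PGD2 aerosol airway-constriction study; n = 4 animals per group.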

[9] = Oral bioavailability in cynomolgus monkey at 2 mg/kg; format: ADME, organism-based, Macaca fascicularis; conditions: in vivo
[10] = Oral bioavailability in rat at 2 mg/kg; format: ADME, organism-based; conditions: in vivo
[11] = Volume of distribution at steady state in rat; format: ADME, organism-based; conditions: in vivo, read-out: Vdss
[12] = Oral bioavailability in dog at 2 mg/kg; format: ADME, organism-based, Canis lupus familiaris; conditions: in vivo
[13] = Antagonist activity at guinea pig Prostanoid DP receptor in whole blood by cAMP assay; format: functional; conditions: Cavia porcellus
[14] = Volume of distribution at steady state in dog; format: ADME, organism-based, Canis lupus familiaris; conditions: in vivo, read-out: Vdss
[15] = Clearance in rat at 0.5 mg/kg, iv; format: ADME, organism-based; design: dose 0.5 mg/kg, route intravenous; conditions: in vivo
[16] = Mean residence time in rat; format: ADME, organism-based; conditions: in vivo
Cavia porcellus [17] = assay: Inhibition of PGD2-induced airway constriction in guinea pig model at 0.1 to 10 mg/kg, sc administered 4 hrs prior to aerosolized PGD2 challenge; format: functional, organism-based
Procedure, shortened: (§3)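 Guinea pigs dosed sc 4 h before exposure to aerosolized PGD2 (0.6 mg/mL). Airway resistance recorded as Penh (enhanced pause) in response to the challenge. n = 4 animals per group.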

[18] = Plasma concentration in guinea pig at 0.3 mg/kg, sc after 4 hrs; format: ADME, organism-based, Cavia porcellus; design: dose 0.3 mg/kg, route subcutaneous; procedure, shortened: as §2
[19] = Clearance in cynomolgus monkey at 0.5 mg/kg, iv; format: ADME, organism-based, Macaca fascicularis; design: dose 0.5 mg/kg, route intravenous; conditions: in vivo
[20] = Plasma concentration in guinea pig at 3 mg/kg, sc after 4 hrs; format: ADME, organism-based, Cavia porcellus; design: dose 3 mg/kg, route subcutaneous; procedure, shortened: as §2
[21] = Mean residence time in cynomolgus monkey; format: ADME, organism-based, Macaca fascicularis; conditions: in vivo
[22] = Plasma concentration in guinea pig at 10 mg/kg, sc after 4 hrs; format: ADME, organism-based, Cavia porcellus; design: dose 10 mg/kg, route subcutaneous; procedure, shortened: as §2
[23] = Plasma concentration in guinea pig at 1 mg/kg, sc after 4 hrs; format: ADME, organism-based, Cavia porcellus; design: dose 1 mg/kg, route subcutaneous; procedure, shortened: as §2
[24] = Volume of distribution at steady state in cynomolgus monkey; format: ADME, organism-based, Macaca fascicularis; conditions: in vivo, read-out: Vdss
Cavia porcellus [25] = assay: Inhibition of PGD2-induced airway constriction in guinea pig model at 0.3 to 10 mg/kg, sc administered 4 hrs prior to aerosolized PGD2 challenge; format: functional, organism-based; procedure, shortened: as §3

Row | SMILES | IC50 [1] | IC50 [2] | IC50 [3] | IC50 [4] | further results
1 | CCCCNC(=O)c1ccc(Oc2ccc(CC(=O)O)cc2OC)c(NS(=O)(=O)c2ccc(Cl)c(Cl)c2)c1 | 21 nM | 120 nM |  |  | 
2 | O=C(O)Cc1ccc(Oc2ccc(C(=O)NC3CCC3)cc2NS(=O)(=O)c2ccc(Cl)cc2)c(Cl)c1 | 16 nM | 85 nM | 6 nM | 12 nM | 
3 | CCCCNC(=O)c1ccc(Oc2cc(F)c(CC(=O)O)cc2F)c(NS(=O)(=O)c2ccc(Cl)cc2Cl)c1 | 7 nM | 600 nM |  |  | 
4 | CC(C)(C)NC(=O)c1ccc(Oc2cc(F)c(CC(=O)O)cc2Cl)c(NS(=O)(=O)c2ccc(C3CC3)cc2Cl)c1 [VIDUPIPRANT] | 4 nM | 35 nM |  |  | MRT [5]: 3 h; inhibition (INH) [6]: Not Active; clearance [7]: 15 mL/min/kg; concentration at 4 h [8]: 32 nM; bioavailability [9]: 79%; bioavailability [10]: 87%; Vd [11]: 0.71 L/kg; bioavailability [12]: 100%; Kb [13]: 5 nM; Vd [14]: 2.72 L/kg; clearance [15]: 3.17 mL/min/kg; MRT [16]: 3.9 h; inhibition (Cavia porcellus [17]): Active; concentration at 4 h [18]: 40 nM; clearance [19]: 16 mL/min/kg; concentration at 4 h [20]: 222 nM; MRT [21]: 1 h; concentration at 4 h [22]: 1400 nM; concentration at 4 h [23]: 77 nM; Vd [24]: 0.97 L/kg
5 | CCCCNC(=O)c1ccc(Oc2ccc(CC(=O)O)cc2Cl)c(NS(=O)(=O)c2ccc(Cl)cc2Cl)c1 | 8 nM | 1330 nM | 6 nM | 90 nM | 
6 | CCCCNC(=O)c1ccc(Oc2ccc(CC(=O)O)cc2OC)c(NS(=O)(=O)c2ccc(C(F)(F)F)cc2Cl)c1 | 21 nM | 190 nM |  |  | 
7 | CCCCNC(=O)c1ccc(Oc2ccc(CC(=O)O)cc2C)c(NS(=O)(=O)c2ccc(Cl)cc2Cl)c1 | 6 nM | 230 nM | 3 nM | 26 nM | 
8 | CCCCNC(=O)c1ccc(Oc2ccc(CC(=O)O)cc2OC)c(NS(=O)(=O)c2ccc(Cl)cc2Cl)c1 |  |  |  |  | inhibition (Cavia porcellus [25]): Active; Kb [13]: 82 nM; concentration at 4 h [18]: 117 nM; concentration at 4 h [20]: 688 nM; concentration at 4 h [22]: 939 nM; concentration at 4 h [23]: 152 nM
9 | COc1cc(CC(=O)O)ccc1Oc1ccc(C(=O)NC2CCC2)cc1NS(=O)(=O)c1ccc(C(F)(F)F)cc1Cl | 13 nM | 45 nM | 4 nM | 13 nM | 
10 | O=C(O)Cc1ccc(Oc2ccc(C(=O)NC3CC3)cc2NS(=O)(=O)c2ccc(Cl)cc2Cl)c(Cl)c1 | 14 nM | 220 nM | 7 nM | 25 nM | 
11 | O=C(O)Cc1cc(F)c(Oc2ccc(C(=O)NC3CCC3)cc2NS(=O)(=O)c2ccc(C(F)(F)F)cc2Cl)cc1F | 9 nM | 22 nM | 13 nM | 41 nM | 
12 | COc1cc(CC(=O)O)ccc1Oc1ccc(C(=O)NC2CC2)cc1NS(=O)(=O)c1ccc(Cl)cc1Cl |  | 1030 nM |  |  | 
13 | CCCCNC(=O)c1ccc(Oc2ccc(CC(=O)O)cc2OC)c(NS(=O)(=O)c2cc(Cl)ccc2Cl)c1 | 50 nM | 3640 nM |  |  | 
14 | O=C(O)Cc1ccc(Oc2ccc(C(=O)NC3CCC3)cc2NS(=O)(=O)c2ccc(Cl)cc2Cl)c(Cl)c1 | 9 nM | 210 nM | 5 nM | 19 nM | 
15 | CC(C)(C)NC(=O)c1ccc(Oc2ccc(CC(=O)O)cc2Cl)c(NS(=O)(=O)c2ccc(Cl)cc2)c1 | 46 nM | 450 nM | 9 nM | 15 nM | 
16 | CCCCNC(=O)c1ccc(Oc2ccc(CC(=O)O)cc2OC)c(NS(=O)(=O)c2cc(Cl)cc(Cl)c2)c1 | 930 nM | > 10000 nM |  |  | 
17 | CCCCNC(=O)c1ccc(Oc2ccc(CC(=O)O)cc2C#N)c(NS(=O)(=O)c2ccc(Cl)cc2Cl)c1 | 310 nM |  | 18 nM | 210 nM | 
18 | O=C(O)Cc1cc(F)c(Oc2ccc(C(=O)NC3CCC3)cc2NS(=O)(=O)c2ccc(OC(F)(F)F)cc2Cl)cc1F | 20 nM | 42 nM | 25 nM | 53 nM | 
19 | CCCCNC(=O)c1ccc(Oc2ccc(CC(=O)O)cc2OC)c(NS(=O)(=O)c2cccc(Cl)c2Cl)c1 | 520 nM | 2340 nM |  |  | 
20 | CCCCNC(=O)c1ccc(Oc2ccc(CC(=O)O)cc2OC)c(NS(=O)(=O)c2c(Cl)cccc2Cl)c1 | > 10000 nM |  |  |  | 
21 | CC(C)(C)NC(=O)c1ccc(Oc2cc(F)c(CC(=O)O)cc2Cl)c(NS(=O)(=O)c2ccc(OC(F)(F)F)cc2Cl)c1 | 14 nM |  | 9 nM | 19 nM | 
22 | CC(C)(C)NC(=O)c1ccc(Oc2ccc(CC(=O)O)cc2Cl)c(NS(=O)(=O)c2ccc(Cl)cc2Cl)c1 | 15 nM | 230 nM | 5 nM | 12 nM | 
23 | O=C(O)Cc1cc(Cl)c(Oc2ccc(C(=O)NC3CCC3)cc2NS(=O)(=O)c2ccc(OC(F)(F)F)cc2Cl)cc1F | 10 nM | 19 nM | 5 nM | 8 nM | 
24 | CCCCNC(=O)c1ccc(Oc2ccc(CC(=O)O)cc2F)c(NS(=O)(=O)c2ccc(Cl)cc2Cl)c1 | 30 nM | 440 nM | 7 nM | 110 nM | 

Source: ChEMBL document CHEMBL1949635, “Discovery of AMG 853, a CRTH2 and DP Dual Antagonist” (ACS Med Chem Lett, 2011)
